Data on 37 compounds can be found in paper PMC11365375 (Acta Pharmaceutica Sinica. B, 2024).

For one data set, the system named is H460^R231Q cells. Briefly: Cell proliferation assay. It counts as cell-based, human. To be noted: for IC50: Homo sapiens, 72 h, read-out: H460^R231Q (IC50, μmol/L). The procedure, abridged: (§1)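 Human NCI-H460 NSCLC cells engineered to express wild-type or R231Q DOT1L (aa 1–416) were grown in RPMI 1640 with 10% FBS. Cells were seeded in 96-well plates and exposed to a range of test compound concentrations for 72 h at 37 °C, 5% CO₂. Growth was read by CCK-8 on a plate reader, and IC50 values were derived from the dose–response.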

Another data set concerns H460^WT cells. Briefly: Cell proliferation assay. It counts as cell-based. To be noted: Homo sapiens, 72 h, read-out: H460^WT (IC50, μmol/L). The procedure, abridged:
as §1

For data set [1] the following is noted: cited from earlier work.
For data set [2], the system named is DOT1L^R231Q mediated H3K79me2 level in H460^R231Q cells. The data set can be described thus: Quantitative Western blot analysis of H3K79me2 level in H460^R231Q cells. It counts as cell-based, human. Summed up: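 H460^R231Q cells were treated with test compound, and histones were extracted with a total histone extraction kit; protein was quantified by BCA. Extracts were resolved on 8–15% SDS-PAGE, transferred to PVDF and probed for H3K79me2 and histone H3, with ECL/X-ray film detection. Band densities were quantified, and H3K79me2 was normalised to H3. The dimethylation index was the compound value divided by the SGC0946 (positive control) value.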

As for `CC(C)(C)C(=O)Nc1ccc2[nH]c(CN3CCC(N(CCC(=O)NCC4CCCO4)C[C@H]4O[C@@H](n5cnc6c(N)ncnc65)[C@H](O)[C@@H]4O)CC3)nc2c1` (stereo partly shown) [Compound 32], in the data set on H460^R231Q cells, the IC50 turned out to be 96.5 ± 5.45 µmol/L. In the case of `CC(C)N(CCC1CC2CN(C(=O)Nc3ccc(C(C)(C)C)cc3)CC2C1)C[C@H]1O[C@@H](n2cnc3c(N)ncnc32)[C@H](O)[C@@H]1O` (stereo partly shown) [Compound 12], the IC50 in the data set with H460^R231Q cells was above 100 µmol/L. On to `COc1ccc(CN2CC3CC(N(C[C@H]4O[C@@H](n5cnc6c(N)ncnc65)[C@H](O)[C@@H]4O)C(C)C)CC3C2)cc1Br` (stereo partly shown) [Compound 8], for which the IC50 is above 100 µmol/L in the data set with H460^WT cells and 85.8 ± 6.87 µmol/L in the data set on H460^R231Q cells. For `CC(C)(C)C(=O)Nc1ccc2[nH]c(CN3CCC(N(CCC(=O)N4CCS(=O)(=O)CC4)C[C@H]4O[C@@H](n5cnc6c(N)ncnc65)[C@H](O)[C@@H]4O)CC3)nc2c1` [Compound 34], the IC50 with H460^R231Q cells is 59.4 ± 4.38 µmol/L. As to `CC(C)N(C[C@H]1O[C@@H](n2cnc3c(N)ncnc32)[C@H](O)[C@@H]1O)[C@H]1C[C@@H](CCc2nc3cc(C(C)(C)C)ccc3[nH]2)C1` [EPZ5676], in data set [1], the clearance – broadly, the volume of plasma or blood freed of the substance per unit of time – was 68 mL/min/kg and the “oral bioavailability (F)” value is 0%. Regarding `CC(C)(C)C(=O)Nc1ccc2nc(CN3CCC(N(CC(=O)N4CCCC4)C[C@H]4O[C@@H](n5cnc6c(N)ncnc65)[C@H](O)[C@@H]4O)CC3)[nH]c2c1` [Compound 26], the IC50 in the data set with H460^R231Q cells worked out at 46.7 ± 2.69 µmol/L. Regarding `CC(C)N(CCC1CC2CN(C(=O)Nc3ccc(Br)cc3)CC2C1)C[C@H]1O[C@@H](n2cnc3c(N)ncnc32)[C@H](O)[C@@H]1O` (stereo partly shown) [Compound 13], the IC50 with H460^R231Q cells amounted to 87.2 ± 7.63 µmol/L. For the compound `CCN1CCN(CCCN(C[C@H]2O[C@@H](n3cnc4c(N)ncnc43)[C@H](O)[C@@H]2O)C2CCN(Cc3nc4cc(NC(=O)C(C)(C)C)ccc4[nH]3)CC2)CC1` [Compound 39], the IC50 in the data set with H460^R231Q cells turned out to be 27.6 ± 1.31 µmol/L. The “fold decreased activity against H460^R231Q cells” value with H460^R231Q cells (versus 37) is on record as 4 fold. For the compound `CN(C[C@H]1O[C@@H](n2cnc3c(N)ncnc32)[C@H](O)[C@@H]1O)C1CCN(Cc2nc3cc(NC(=O)C(C)(C)C)ccc3[nH]2)CC1` [Compound 23], the IC50 in the data set on H460^R231Q cells was 34.8 ± 1.92 µmol/L. `CC(C)(C)C(=O)Nc1ccc2nc(CN3CCC(N(CC(=O)N4CCC(O)CC4)C[C@H]4O[C@@H](n5cnc6c(N)ncnc65)[C@H](O)[C@@H]4O)CC3)[nH]c2c1` [Compound 28]: the IC50 with H460^R231Q cells was determined as 22.5 ± 1.81 µmol/L. `CC(C)(C)C(=O)Nc1ccc2[nH]c(CN3CCC(N(CCCN4CCC(O)CC4)C[C@H]4O[C@@H](n5cnc6c(N)ncnc65)[C@H](O)[C@@H]4O)CC3)nc2c1` [Compound 36]: in the data set with H460^R231Q cells, the IC50 amounted to 8.76 ± 0.61 µmol/L. Besides, the “H3K79me2 level mediated by DOT1L^R231Q” value in data set [2] (5 μmol/L, WB) is recorded as “significantly reduced”. On to `CC1CCN(CCCN(C[C@H]2O[C@@H](n3cnc4c(N)ncnc43)[C@H](O)[C@@H]2O)C2CCN(Cc3nc4cc(NC(=O)C(C)(C)C)ccc4[nH]3)CC2)CC1` [Compound 38], for which the IC50 in the data set on H460^R231Q cells was 43.1 ± 1.88 µmol/L. As to `COC(=O)C1CCN(CCCN(C[C@H]2O[C@@H](n3cnc4c(N)ncnc43)[C@H](O)[C@@H]2O)C2CCN(Cc3nc4cc(NC(=O)C(C)(C)C)ccc4[nH]3)CC2)CC1` [Compound 40], in the data set on H460^R231Q cells, the IC50 amounted to 55.3 ± 5.49 µmol/L. Regarding `CC(C)N(C[C@H]1O[C@@H](n2cnc3c(N)ncnc32)[C@H](O)[C@@H]1O)C1CC2CN(C(=O)Nc3ccc(NC(=O)C(C)(C)C)cc3)CC2C1` (stereo partly shown) [Compound 5], the IC50 with H460^WT cells was above 100 µmol/L; in the data set on H460^R231Q cells, 37.9 ± 3.09 µmol/L. In addition, the “inhibitory activity against DOT1L^R231Q in WB assay” value in data set [2] (H3K79me2 level, H460^R231Q cells) is given as “moderate inhibitory activity”.

On to `CC(C)(C)C(=O)Nc1ccc2nc(CN3CCC(N(CC(=O)NCc4ccco4)C[C@H]4O[C@@H](n5cnc6c(N)ncnc65)[C@H](O)[C@@H]4O)CC3)[nH]c2c1` [Compound 31], for which the IC50 in the data set on H460^R231Q cells is above 100 µmol/L. `CN(C)C(=O)CN(C[C@H]1O[C@@H](n2cnc3c(N)ncnc32)[C@H](O)[C@@H]1O)C1CCN(Cc2nc3cc(NC(=O)C(C)(C)C)ccc3[nH]2)CC1` [Compound 25]: the IC50 with H460^R231Q cells worked out at 70 ± 2.44 µmol/L.

Take `CC(C)(C)C(=O)Nc1ccc2nc(CN3CCC(N(CC(=O)N4CCOCC4)C[C@H]4O[C@@H](n5cnc6c(N)ncnc65)[C@H](O)[C@@H]4O)CC3)[nH]c2c1` [Compound 30]: in the data set on H460^R231Q cells, the IC50 is 46.1 ± 3 µmol/L. In the case of `CCN(CC)CCCN(C[C@H]1O[C@@H](n2cnc3c(N)ncnc32)[C@H](O)[C@@H]1O)C1CCN(Cc2nc3ccc(NC(=O)C(C)(C)C)cc3[nH]2)CC1` [Compound 42], in the data set on H460^R231Q cells, the IC50 was 73.3 ± 3.18 µmol/L. As for `CC(C)N(C[C@H]1O[C@@H](n2cnc3c(N)ncnc32)[C@H](O)[C@@H]1O)C1CC2CN(Cc3c(F)cc(Br)cc3F)CC2C1` (stereo partly shown) [Compound 11], the IC50 in the data set with H460^WT cells was above 100 µmol/L; in the data set with H460^R231Q cells it was 68.2 ± 3.03 µmol/L. In the case of `COc1ccc(NC(=O)N2CC3CC(N(C[C@H]4O[C@@H](n5cnc6c(N)ncnc65)[C@H](O)[C@@H]4O)C(C)C)CC3C2)cc1` (stereo partly shown) [Compound 4], the IC50 is above 100 µmol/L in the data set with H460^WT cells and 60 ± 5.84 µmol/L with H460^R231Q cells. In the case of `COc1cc(CN2CC3CC(N(C[C@H]4O[C@@H](n5cnc6c(N)ncnc65)[C@H](O)[C@@H]4O)C(C)C)CC3C2)cc(OC)c1OC` (stereo partly shown) [Compound 10], the IC50 is above 100 µmol/L in the data set on H460^WT cells and 95.9 ± 4.26 µmol/L with H460^R231Q cells. With `COC(=O)CN(C[C@H]1O[C@@H](n2cnc3c(N)ncnc32)[C@H](O)[C@@H]1O)C1CC2CN(C(=O)Nc3ccc(NC(=O)C(C)(C)C)cc3)CC2C1` (stereo partly shown) [Compound 19], the IC50 in the data set on H460^R231Q cells was above 100 µmol/L. As to `CC(C)N(CCC1CC2CN(C(=O)Nc3ccc(NC(=O)C(C)(C)C)cc3)CC2C1)C[C@H]1O[C@@H](n2cnc3c(N)ncnc32)[C@H](O)[C@@H]1O` (stereo partly shown) [Compound 14], the IC50 with H460^R231Q cells is above 100 µmol/L. Regarding `CC(C)N(CCC1CC2CN(Cc3ccc(C#N)cc3)CC2C1)C[C@H]1O[C@@H](n2cnc3c(N)ncnc32)[C@H](O)[C@@H]1O` (stereo partly shown) [Compound 16], the IC50 with H460^R231Q cells stood at 96.6 ± 5.07 µmol/L.

With `CC(C)N(C[C@H]1O[C@@H](n2cnc3c(N)ncnc32)[C@H](O)[C@@H]1O)C1CC2CN(C(=O)Nc3ccc(C(C)(C)C)cc3)CC2C1` (stereo partly shown) [Compound 2], the results for the IC50 in the data set with H460^WT cells and in the data set with H460^R231Q cells were above 100 µmol/L and 40.1 ± 3.73 µmol/L, respectively. Regarding `CC(C)N(CCC1CC2CN(Cc3ccc(F)c(F)c3)CC2C1)C[C@H]1O[C@@H](n2cnc3c(N)ncnc32)[C@H](O)[C@@H]1O` (stereo partly shown) [Compound 17], the IC50 in the data set on H460^R231Q cells came out at 82 ± 3.25 µmol/L. The same measure, in the same setting: to `CC(C)(C)C(=O)Nc1ccc(NC(=O)N2CC3CC(N(CC(=O)NC4CC4)C[C@H]4O[C@@H](n5cnc6c(N)ncnc65)[C@H](O)[C@@H]4O)CC3C2)cc1` (stereo partly shown) [Compound 20] belongs 52.7 ± 2.99 µmol/L; to `CC(C)NC(=O)CCN(C[C@H]1O[C@@H](n2cnc3c(N)ncnc32)[C@H](O)[C@@H]1O)C1CCN(Cc2nc3cc(NC(=O)C(C)(C)C)ccc3[nH]2)CC1` [Compound 33], 73 ± 5.07 µmol/L; to `COC1(OC)CCN(CCCN(C[C@H]2O[C@@H](n3cnc4c(N)ncnc43)[C@H](O)[C@@H]2O)C2CCN(Cc3nc4cc(NC(=O)C(C)(C)C)ccc4[nH]3)CC2)CC1` [Compound 41], 32.5 ± 3.56 µmol/L. Take `CC1CCN(C(=O)CN(C[C@H]2O[C@@H](n3cnc4c(N)ncnc43)[C@H](O)[C@@H]2O)C2CCN(Cc3nc4ccc(NC(=O)C(C)(C)C)cc4[nH]3)CC2)CC1` [Compound 27]: the IC50 in the data set with H460^R231Q cells stood at 46.7 ± 3.7 µmol/L. Take `CC(C)(C)C(=O)Nc1ccc2[nH]c(CN3CCC(N(CCC(=O)N4CCSCC4)C[C@H]4O[C@@H](n5cnc6c(N)ncnc65)[C@H](O)[C@@H]4O)CC3)nc2c1` [Compound 35]: the IC50 in the data set on H460^R231Q cells stood at 18.6 ± 0.94 µmol/L.

In the case of `COC(=O)CN(C[C@H]1O[C@@H](n2cnc3c(N)ncnc32)[C@H](O)[C@@H]1O)C1CCN(Cc2nc3cc(NC(=O)C(C)(C)C)ccc3[nH]2)CC1` [Compound 24], the IC50 with H460^R231Q cells is 94 ± 7.07 µmol/L. As to `CN(C)C(=O)CN(C[C@H]1O[C@@H](n2cnc3c(N)ncnc32)[C@H](O)[C@@H]1O)C1CC2CN(C(=O)Nc3ccc(NC(=O)C(C)(C)C)cc3)CC2C1` (stereo partly shown) [Compound 21], the IC50 with H460^R231Q cells came out at 72.5 ± 4.5 µmol/L. As for `CCN1CCN(C(=O)CN(C[C@H]2O[C@@H](n3cnc4c(N)ncnc43)[C@H](O)[C@@H]2O)C2CCN(Cc3nc4ccc(NC(=O)C(C)(C)C)cc4[nH]3)CC2)CC1` [Compound 29], the IC50 with H460^R231Q cells worked out at 29.2 ± 1.63 µmol/L. `CC(C)(C)C(=O)Nc1ccc(NC(=O)N2CC3CC(N(CC(=O)N4CCSCC4)C[C@H]4O[C@@H](n5cnc6c(N)ncnc65)[C@H](O)[C@@H]4O)CC3C2)cc1` (stereo partly shown) [Compound 22]: the IC50 with H460^R231Q cells stood at 44.6 ± 3.87 µmol/L. As for `CC(C)N(C[C@H]1O[C@@H](n2cnc3c(N)ncnc32)[C@H](O)[C@@H]1O)C1CC2CN(C(=O)Nc3ccc(Br)cc3)CC2C1` (stereo partly shown) [Compound 3], the IC50 is above 100 µmol/L in the data set with H460^WT cells and 48.8 ± 2.76 µmol/L with H460^R231Q cells.

Consider `CN(C[C@H]1O[C@@H](n2cnc3c(N)ncnc32)[C@H](O)[C@@H]1O)C1CC2CN(C(=O)Nc3ccc(C(C)(C)C)cc3)CC2C1` (stereo partly shown) [Compound 1], for which the results for the IC50 with H460^WT cells and with H460^R231Q cells were above 100 µmol/L and 77.6 ± 3.18 µmol/L, respectively.
